Assay results taken from article PMC5377441 (International Journal for Parasitology: Drugs and Drug …, 2017).
Like-named read-outs stand apart in the source and are kept apart here. Marks after values point to notes of the source that are not given here. One block for each compound: values may come before it.

Key:
H. polygyrus [1] = test: In vitro drug uptake and elimination by H. polygyrus; assay type: in vitro ADME, Heligmosomoides polygyrus
adult H. polygyrus = test: In vitro drug activity against adult H. polygyrus, phenotypic readout; assay type: cell-based, Heligmosomoides polygyrus; settings: 200 μM, 72 h
Outline: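 Adult H. polygyrus were dissected from NMRI mice from ten days post-infection onward. Four worms per drug were incubated in 2 ml at 200 μM for 72 h, with DMSO-matched worms as controls. Motility, transparency and morphology were scored from 3 (normal) to 0 (highly impaired or dead). Runs were done in duplicate and repeated once.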

T. muris [2] = test: In vitro drug uptake and elimination by T. muris; assay type: in vitro ADME, Trichuris muris; settings: 24 h
H. polygyrus [3] = test: Uptake of albendazole and its metabolites by H. polygyrus in vivo; parameters: species or system Heligmosomoides polygyrus in NMRI mice; settings: for albendazole in worms: oral 100 mg/kg, average
Outline: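 Female NMRI mice were infected by oral gavage with 80 H. polygyrus L3. Groups received 100 mg/kg albendazole, albendazole after 50 mg/kg ABT given 16 h earlier, or albendazole sulfoxide, orally or intraperitoneally. Four mice per time point were killed at 2, 5 or 8 h (intraperitoneal groups at 2 h only). Worms were recovered, and drug was quantified by HPLC-UV/vis and reported per ten worms.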

[4] = assay type: in vivo, NMRI mice; settings: for albendazole in small intestinal mucosa / albendazole in stomach content: intraperitoneal 100 mg/kg, 2 h
adult T. muris = settings: incubation at >600 μM, 72 h; ref Keiser et al., 2012; cited from earlier work
hookworm infections = settings: single oral dosage; ref Keiser and Utzinger, 2008; cited from earlier work
trichuriasis = settings: ref Keiser and Utzinger, 2008; cited from earlier work
T. muris [5] = test: Drug uptake by T. muris in vivo; parameters: species or system Trichuris muris in C57BL/10 mice; settings: in vivo
T. muris [6] = settings: oral 300 mg/kg; ref Keiser et al., 2013; cited from earlier work
H. polygyrus [7] = settings: oral 100 mg/kg, ref Unpublished data, 100 mg/kg, cited from earlier work
[8] = assay type: in vivo, C57BL/10 mice

albendazole sulfoxide detected in worms (H. polygyrus [1]; incubation 5 to 100 μM, 24 h, range or mean over the concentrations): 15 nmol/10 worms
albendazole sulfone detected in worms (H. polygyrus [1]; incubation 5 to 100 μM, 24 h, range, mean or maximum over the concentrations): 33 nmol/10 worms
ABZSO2 in worms (H. polygyrus [1]; incubation at 5 μM, 24 h): 33 ± 10 nmol/10 worms
ABZSO in medium (H. polygyrus [1]; incubation at 5 μM, 24 h): 0.2 ± 0.1 µM
ABZSO in worms (H. polygyrus [1]; incubation at 5 μM, 24 h): 19 ± 10 nmol/10 worms
ABZSO2 in worms (H. polygyrus [1]; incubation at 10 μM, 24 h): 51 ± 23 nmol/10 worms
ABZSO in medium (H. polygyrus [1]; incubation at 10 μM, 24 h): 0.2 ± 0.1 µM
ABZSO in worms (H. polygyrus [1]; incubation at 10 μM, 24 h): 19 ± 3 nmol/10 worms
ABZSO2 in worms (H. polygyrus [1]; incubation at 25 μM, 24 h): 23 ± 8 nmol/10 worms
ABZSO in medium (H. polygyrus [1]; incubation at 25 μM, 24 h): 0.4 ± 0.0 µM
ABZSO in worms (H. polygyrus [1]; incubation at 25 μM, 24 h): 13 ± 11 nmol/10 worms
ABZSO2 in worms (H. polygyrus [1]; incubation at 50 μM, 24 h): 30 ± 20 nmol/10 worms
ABZSO in medium (H. polygyrus [1]; incubation at 50 μM, 24 h): 0.3 ± 0.0 µM
ABZSO in worms (H. polygyrus [1]; incubation at 50 μM, 24 h): 9 ± 5 nmol/10 worms
ABZSO2 in worms (H. polygyrus [1]; incubation at 75 μM, 24 h): 31 ± 8 nmol/10 worms
ABZSO in medium (H. polygyrus [1]; incubation at 75 μM, 24 h): 0.3 ± 0.0 µM
ABZSO in worms (H. polygyrus [1]; incubation at 75 μM, 24 h): 16 ± 11 nmol/10 worms
ABZSO2 in worms (H. polygyrus [1]; incubation at 100 μM, 24 h): 33 ± 21 nmol/10 worms
ABZSO in medium (H. polygyrus [1]; incubation at 100 μM, 24 h): 0.2 ± 0.0 µM
ABZSO in worms (H. polygyrus [1]; incubation at 100 μM, 24 h): 16 ± 8 nmol/10 worms
albendazole in the parasite and the culture medium (T. muris [2]; incubation 5-100 μM): neither detected
albendazole sulfoxide in the parasite and the culture medium (T. muris [2]; incubation 5-100 μM): neither detected
ABZSO2 in worms (T. muris [2]; incubation at 5 μM): 122 ± 45 nmol/10 worms
ABZSO2 in worms (T. muris [2]; incubation at 10 μM): 185 ± 55 nmol/10 worms
ABZSO2 in worms (T. muris [2]; incubation at 25 μM): 421 ± 171 nmol/10 worms
ABZSO2 in worms (T. muris [2]; incubation at 50 μM): 780 ± 258 nmol/10 worms
ABZSO2 in worms (T. muris [2]; incubation at 75 μM): 1127 ± 451 nmol/10 worms
ABZSO2 in worms (T. muris [2]; incubation at 100 μM): 1348 ± 447 nmol/10 worms
Structure (SMILES): CCCS(=O)(=O)c1ccc2nc(NC(=O)OC)[nH]c2c1 [Albendazole sulfone, albendazole sulfone]
Drug effect (reduction of parasite viability) (adult H. polygyrus): 40% [200 μM]
Drug effect (reduction of parasite viability) (adult H. polygyrus; listed as albendazole sulfone): 40%

Structure (SMILES): CCC[S+]([O-])c1ccc2[nH]c(NC(=O)OC)nc2c1 (centres unmarked) [Albendazole sulfoxide, albendazole sulfoxide]
albendazole in the culture medium (H. polygyrus [1]; incubation 5 to 100 μM, 24 h): Neither albendazole nor albendazole sulfone could be quantified
albendazole sulfone in the culture medium (H. polygyrus [1]; incubation 5 to 100 μM, 24 h): Neither albendazole nor albendazole sulfone could be quantified
Drug effect (reduction of parasite viability) (adult H. polygyrus): 60% [200 μM]
Drug effect (reduction of parasite viability) (adult H. polygyrus; listed as albendazole sulfoxide): 60%
albendazole in worms (H. polygyrus [3]): No albendazole was detected
albendazole in small intestinal mucosa [4]: no albendazole was detected
albendazole in stomach content [4]: no albendazole was detected
albendazole sulfoxide in plasma, compared to the albendazole treatment ([4]; oral 100 mg/kg, 5 h): 5.2 fold
albendazole sulfoxide in the mucosa of the small intestine ([4]; oral 100 mg/kg, 5 h): 137 µmol/g
albendazole sulfoxide in the mucosa of the small intestine ([4]; oral 100 mg/kg, other time points (2 and 8 h)): below 27 μmol/g

albendazole sulfone in the culture medium (H. polygyrus [1]; incubation 5 to 100 μM, 24 h): could not be quantified
ABZ in worms (H. polygyrus [1]; incubation at 5 μM, 24 h): 13 ± 6 nmol/10 worms
ABZ in worms (H. polygyrus [1]; incubation at 10 μM, 24 h): 16 ± 5 nmol/10 worms
ABZ in worms (H. polygyrus [1]; incubation at 25 μM, 24 h): 5 ± 8 nmol/10 worms
ABZ in worms (H. polygyrus [1]; incubation at 50 μM, 24 h): 28 ± 4 nmol/10 worms
albendazole in worms, plateau (H. polygyrus [1]; incubation at 50 μM, longer than 8 h): 29 nmol/10 worms
ABZ in worms (H. polygyrus [1]; incubation at 75 μM, 24 h): 55 ± 49 nmol/10 worms
ABZ in worms (H. polygyrus [1]; incubation at 100 μM, 24 h): 10 ± 21 nmol/10 worms
albendazole quantity in worms, maximum (H. polygyrus [3]; in vivo, 100 mg/kg): up to 10 nmol per ten H. polygyrus
albendazole in worms (H. polygyrus [3]): 6.2 nmol/10 worms
drug quantity in worms, maximum (T. muris [5]): up to 31 nmol per ten T. muris
albendazole in small intestinal mucosa [4]: not found
albendazole in stomach content [4]: 2217 µmol/g
albendazole in the mucosa ([4]; oral 100 mg/kg, 8 h): 13 µmol/g
albendazole in large intestine content ([4]; oral 100 mg/kg, end of the decrease over time (2-8 h)): 99 µmol/g
albendazole in large intestine content ([4]; oral 100 mg/kg, start of the decrease over time (2-8 h)): 462 µmol/g
albendazole in stomach content ([8]; intraperitoneal 100 mg/kg, 2 h): 139 µmol/g
albendazole in the mucosa of the large intestine ([8]; intraperitoneal 100 mg/kg, 2 h): 8 µmol/g
albendazole in small intestine content ([8]; oral 100 mg/kg, 5 and 8 h): around 5 μmol/g
albendazole in large intestinal content ([8]; oral 100 mg/kg, 2 h): 208 µmol/g
albendazole in small intestine content ([8]; oral 100 mg/kg, 2 h): 394 µmol/g
albendazole in the mucosa of the small intestine ([8]; oral 100 mg/kg, 2 h): 5 µmol/g
albendazole in large intestinal content ([8]; oral 100 mg/kg, 5 h): 57 µmol/g
albendazole in large intestinal content ([8]; oral 100 mg/kg, 8 h): 16 µmol/g
albendazole in stomach content ([8]; oral 100 mg/kg, average between 2 and 8 h): 114 µmol/g
albendazole sulfone in the culture medium (T. muris [2]; incubation 5 to 100 μM): not detected
ABZ in worms (T. muris [2]; incubation at 5 μM): 94 ± 44 nmol/10 worms
ABZ in worms (T. muris [2]; incubation at 10 μM): 176 ± 83 nmol/10 worms
ABZ in worms (T. muris [2]; incubation at 25 μM): 263 ± 173 nmol/10 worms
ABZ in worms (T. muris [2]; incubation at 50 μM): 551 ± 528 nmol/10 worms
ABZ in worms (T. muris [2]; incubation at 75 μM): 598 ± 336 nmol/10 worms
ABZ in worms (T. muris [2]; incubation at 100 μM): 641 ± 467 nmol/10 worms
Structure (SMILES): CCCSc1ccc2nc(NC(=O)OC)[nH]c2c1 [Albendazole, albendazole]
Drug effect (reduction of parasite viability) (adult H. polygyrus): 50% [200 μM]
Drug effect (reduction of parasite viability) (adult H. polygyrus; listed as albendazole): 50%
Drug effect (adult T. muris): <50% ^b
cure rate (hookworm infections): 72%
cure rate (trichuriasis): below 36%
Worm burden reduction (T. muris [6]): 42% [300 mg/kg] ^c
Worm burden reduction (H. polygyrus [7]): 100% [100 mg/kg] ^a
Worm burden reduction (H. polygyrus [7]; listed as albendazole): 100%
